From ChEMBL document CHEMBL1127539, “Aminodiol HIV protease inhibitors. 1. Design, synthesis, and preliminary SAR” (J Med Chem, 1994)

How the values were obtained:
[1] = molecular target: Human immunodeficiency virus type 1 protease (Human immunodeficiency virus 1, UniProt Q72874); assay: In vitro inhibition of HIV-1 protease.
Method in brief: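 HPLC-monitored cleavage of peptide H2N-Val-Ser-Gln-Asn-(β-naphthylalanine)-Pro-Ile-Val-OH (0.45 mM final) by purified recombinant HIV-1 protease (1-10 nM final; E. coli maltose-binding-protein fusion, cleaved off, 99% pure). Buffer 50 mM sodium acetate, 1 mg/mL BSA, pH 5.5; DMSO stock. 30 min at 37 °C, quenched with phosphoric acid. Screened at 0.1, 1, 10 μM, then IC50 from five concentrations.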

[2] = tested on: Human immunodeficiency virus 1; assay: The concentration was measured on HIV-1 IIIB virus; format: functional; conditions: read-out: ED50 (the source's name)
Method in brief: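 Human PBMCs, PHA-stimulated, infected with HIV-1 IIIB at m.o.i. 0.001–0.02 and kept with graded compound. Half the medium was replaced with fresh compound-containing medium on day 3. p24 in supernatant measured by ELISA at day 7; ED50 = dose giving 50% p24 reduction relative to control wells; n = 2.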

[3] = The maximum plasma concentration was measured on rats after oral administration; format: ADME, organism-based; parameters: route oral; conditions: rat
Method in brief: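 Fasted male Sprague-Dawley rats dosed by gavage as a suspension in 0.2% carboxymethyl cellulose or an ethanol solution: [3H] compound at 1.3 μmol/kg (n = 3) or unlabeled at 22 μmol/kg (n = 2). Plasma quantified by thin-layer radiochromatography (LLOQ 1 nM) or LC/MS/MS (LLOQ 10 nM). Cmax given as mean ± SEM, n = 5.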

Cathepsin D = Cathepsin D (Homo sapiens, UniProt P07339); assay: The inhibitory concentration value was measured on Human cathepsin D at 31000 nM
Method in brief: (§1)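 Spectrophotometric assay at 37 °C in 0.1 M formate, pH 3, with chromogenic peptide H-Pro-Thr-Glu-Phe-p-nitro-Phe-Arg-Leu-OH at 0.32 mM final. Reaction started with enzyme: 0.36 units of human liver cathepsin D or 0.03 units of porcine stomach pepsin. Absorbance at 310 nm followed for 20 min; buffer-only controls; highest concentration tested 31000 nM.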

Pepsin A = Pepsin A (Sus scrofa, UniProt P00791); assay: The inhibitory concentration value was measured on porcine pepsin at 31000 nM; method in brief: as §1
[4] = The oral bioavailability was measured on rats after oral administration; format: ADME, organism-based; conditions: rat, in vivo, read-out: Bioavailabiility
Method in brief: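 Male Sprague-Dawley rats (200-350 g), jugular cannula placed the day before, fasted overnight, water ad libitum. [3H]-labelled compound 1.3 μmol/kg iv and po (n = 3 per route, TLRC plasma assay), or unlabelled 9 μmol/kg iv and 22 μmol/kg oral (n = 2 per route, LC/MS/MS). Dosing was iv in ethanol over 5 min and oral by gavage as 0.2% CMC suspension or ethanol solution.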

[5] = The biological half life (t1/2) was measured on rats after intravenous administration; format: ADME, organism-based; conditions: rat, in vivo
Method in brief: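 Male Sprague-Dawley rats (200–350 g), jugular-cannulated, fasted overnight, given an ethanol solution infused iv over 5 min: [3H] compound at 1.3 μmol/kg (n = 3) or unlabeled at 9 μmol/kg (n = 2). Plasma measured by radio-TLC or LC/MS/MS. Half-life by model-independent analysis; mean ± SEM, n = 5.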

[6] = tested on: Human immunodeficiency virus 2; assay: The concentration was measured on HIV-2CBL-20 virus; format: functional; conditions: read-out: ED50 (the source's name)
Method in brief: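 HIV-2 CBL-20 infection of CEM-SS cells (5000/well) at multiplicity 0.04, in RPMI with 10% fetal calf serum; final DMSO at most 0.125%. Incubated 6 days at 37 °C, 5% CO2, then 4 h with XTT/PMS; absorbance at 450 nm (650 nm reference). ED50 from formazan relative to uninfected controls; n = 7.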

[7] = tested on: Human immunodeficiency virus 1; assay: Inhibition of viral replication by XTT endpoint; format: functional; conditions: read-out: ED50 (the source's name)
Method in brief: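 CEM-SS cells (5000/well) in RPMI with 10% fetal calf serum infected with HIV-1 RF at multiplicity 0.04; compound from DMSO stock, final DMSO at most 0.125%. After 6 days at 37 °C, XTT/PMS added for 4 h; formazan read at 450 nm against 650 nm reference. ED50 = concentration restoring formazan in infected cells to 50% of control cells; mean of two determinations.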

Renin = molecular target: T1, Renin (Homo sapiens, UniProt P00797); assay: The inhibitory concentration value was measured on Human renin at 100000 nM
T1 sequence (P00797 whole entry): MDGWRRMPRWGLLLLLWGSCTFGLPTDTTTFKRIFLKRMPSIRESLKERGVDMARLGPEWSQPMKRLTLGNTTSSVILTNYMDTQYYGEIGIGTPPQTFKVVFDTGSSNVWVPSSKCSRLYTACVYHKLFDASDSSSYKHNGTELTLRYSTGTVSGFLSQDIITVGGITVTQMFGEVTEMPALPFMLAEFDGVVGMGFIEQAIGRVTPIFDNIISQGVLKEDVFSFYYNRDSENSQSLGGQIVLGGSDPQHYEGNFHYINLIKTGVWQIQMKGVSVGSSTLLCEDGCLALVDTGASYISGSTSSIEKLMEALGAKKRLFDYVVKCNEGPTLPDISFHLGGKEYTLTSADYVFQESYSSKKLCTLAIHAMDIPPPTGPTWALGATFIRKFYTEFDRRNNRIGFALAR

Sequence of Pepsin A (P00791 whole entry): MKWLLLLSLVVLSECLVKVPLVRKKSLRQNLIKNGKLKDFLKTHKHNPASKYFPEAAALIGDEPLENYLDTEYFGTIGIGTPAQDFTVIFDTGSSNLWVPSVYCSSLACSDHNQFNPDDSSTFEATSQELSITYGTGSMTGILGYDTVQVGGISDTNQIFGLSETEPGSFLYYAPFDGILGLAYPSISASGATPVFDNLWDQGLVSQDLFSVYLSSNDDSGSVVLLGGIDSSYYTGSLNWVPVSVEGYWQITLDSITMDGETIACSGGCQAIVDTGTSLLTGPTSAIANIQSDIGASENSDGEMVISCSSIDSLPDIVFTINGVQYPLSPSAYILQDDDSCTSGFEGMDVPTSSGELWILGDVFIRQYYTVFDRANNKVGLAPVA
Sequence of Cathepsin D (P07339 65-162 limits assumed): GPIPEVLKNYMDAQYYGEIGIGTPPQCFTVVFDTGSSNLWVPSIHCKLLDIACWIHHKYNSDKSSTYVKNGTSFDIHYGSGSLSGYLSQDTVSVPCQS
Sequence of Cathepsin D (P07339 169-412 limits assumed): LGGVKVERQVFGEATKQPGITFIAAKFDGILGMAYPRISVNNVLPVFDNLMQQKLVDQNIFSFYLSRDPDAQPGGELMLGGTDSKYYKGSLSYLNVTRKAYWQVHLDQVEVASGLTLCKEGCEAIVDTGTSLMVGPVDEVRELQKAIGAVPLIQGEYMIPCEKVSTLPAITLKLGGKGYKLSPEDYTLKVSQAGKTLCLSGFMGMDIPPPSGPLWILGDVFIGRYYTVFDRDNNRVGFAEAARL

SMILES | IC50 [1] | EC50 [7] | also measured
CO[C@H](CNC[C@@H](O)[C@H](Cc1ccccc1)NC(=O)OC(C)(C)C)[C@H](Cc1ccccc1)NC(=O)OC(C)(C)C | > 10000 nM | – | –
CC(C)(C)OC(=O)N[C@@H](Cc1ccccc1)[C@@H](O)CNC[C@H](O)[C@H](Cc1ccccc1)NC(=O)OC(C)(C)C | > 10000 nM | – | –
CC(C)(C)OC(=O)N[C@@H](Cc1ccccc1)[C@H](O)CNC[C@@H](O)[C@H](Cc1ccccc1)NC(=O)OC(C)(C)C | 125 nM | 80 nM | EC50 [2]: 25 nM; Cmax [3]: 240 nM; IC50 (Cathepsin D): > 31000 nM; IC50 (Pepsin A): > 31000 nM; bioavailability [4]: 40%; half-life [5]: 4.2 h; EC50 [6]: 170 nM; IC50 (Renin): > 100000 nM
CC(C)(C)OC(=O)N[C@H](CCNC[C@@H](O)[C@H](Cc1ccccc1)NC(=O)OC(C)(C)C)Cc1ccccc1 | 2900 nM | – | –
CCC(C)C(NC(=O)OC(C)(C)C)[C@H](O)CNC[C@@H](O)C(NC(=O)OC(C)(C)C)[C@@H](C)CC (single isomer, unassigned) | 4500 nM | 5300 nM | –
CN(C(=O)OC(C)(C)C)[C@@H](Cc1ccccc1)[C@H](O)CNC[C@@H](O)[C@H](Cc1ccccc1)NC(=O)OC(C)(C)C | 8500 nM | > 3000 nM | –
CC(C)(C)OC(=O)NC(Cc1ccc(O)cc1)[C@H](O)CNC[C@@H](O)[C@H](Cc1ccccc1)NC(=O)OC(C)(C)C (stereo not given in full) | 100 nM | 60 nM | –
CC(C)(C)OC(=O)N[C@@H](Cc1ccccc1)[C@H](O)CNC[C@H](O)[C@H](Cc1ccccc1)NC(=O)OC(C)(C)C | 4500 nM | – | –
CC(C)(C)OC(=O)N[C@@H](Cc1ccccc1)[C@H](O)COC[C@@H](O)[C@H](Cc1ccccc1)NC(=O)OC(C)(C)C | > 10000 nM | – | –
CC(C)OC(=O)N[C@@H](Cc1ccccc1)[C@H](O)CNC[C@@H](O)[C@H](Cc1ccccc1)NC(=O)OC(C)C | 900 nM | 1000 nM | –
CC(C)(C)NC(=O)N[C@@H](Cc1ccccc1)[C@H](O)CNC[C@@H](O)[C@H](Cc1ccccc1)NC(=O)OC(C)(C)C | 400 nM | 160 nM | –
CC(C)(C)OC(=O)NC(CC1CCCCC1)[C@H](O)CNC[C@@H](O)C(CC1CCCCC1)NC(=O)OC(C)(C)C (stereo not given in full) | 800 nM | 660 nM | –
CC(C)(C)OC(=O)N[C@@H](Cc1ccccc1)[C@H](O)CNC[C@H](O)[C@@H](Cc1ccccc1)NC(=O)OC(C)(C)C | > 10000 nM | – | –
O=C(N[C@@H](Cc1ccccc1)[C@H](O)CNC[C@@H](O)[C@H](Cc1ccccc1)NC(=O)OCc1ccccc1)OCc1ccccc1 | 3400 nM | > 5000 nM | –
CC(C)(C)COC(=O)N[C@@H](Cc1ccccc1)[C@H](O)CNC[C@@H](O)[C@H](Cc1ccccc1)NC(=O)OCC(C)(C)C | 6000 nM | – | –
CC(C)(C)OC(=O)NC(CCc1ccccc1)[C@H](O)CNC[C@@H](O)[C@H](Cc1ccccc1)NC(=O)OC(C)(C)C (stereo not given in full) | 500 nM | 690 nM | –
CC(C)(C)CC(=O)N[C@@H](Cc1ccccc1)[C@H](O)CNC[C@@H](O)[C@H](Cc1ccccc1)NC(=O)OC(C)(C)C | 4000 nM | 1200 nM | –
CC(C)(C)OC(=O)N[C@@H](Cc1ccccc1)[C@@H](O)CNCC(O)[C@@H](Cc1ccccc1)NC(=O)OC(C)(C)C (stereo not given in full) | > 10000 nM | – | –
CN(CC(O)[C@H](Cc1ccccc1)NC(=O)OC(C)(C)C)C[C@@H](O)[C@H](Cc1ccccc1)NC(=O)OC(C)(C)C (stereo not given in full) | > 10000 nM | – | –
CC(C)(C)OC(=O)N[C@@H](Cc1ccccc1)[C@H](O)CNC[C@@H](O)[C@@H](Cc1ccccc1)NC(=O)OC(C)(C)C | 10000 nM | – | –
CC(C)(C)OC(=O)N[C@@H](Cc1ccccc1)[C@H](O)CNC[C@@H](O)[C@H](Cc1ccccc1)NC(=O)SC(C)(C)C | 700 nM | 800 nM | –
